Data from ChEMBL document CHEMBL1143582, “Discovery of the alpha7 nicotinic acetylcholine receptor agonists. (R)-3'-(5-Chlorothiophen-2-yl)spiro-1-azabicyclo[2.2.2]octane-3,5'-[1',3']oxazolidin-2'-one as a novel, potent, selective, and orally bioavailable ligand” (J Med Chem, 2005).

Assays:
[1] = target: T1, Neuronal acetylcholine receptor subunit alpha-7 (Rattus norvegicus, UniProt Q05941); experiment: (§1) Inhibition of [125I]alpha-bungarotoxin binding to rat nicotinic acetylcholine receptor alpha7
[2] = target: T1, Neuronal acetylcholine receptor subunit alpha-7; experiment: as §1; remark: listed apart in the source
How it was run: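 Membranes from Wistar rat hippocampus made by sucrose homogenisation and differential centrifugation, then resuspended in 118 mM NaCl, 4.8 mM KCl, 2.5 mM CaCl2, 1.2 mM MgCl2, 20 mM Na-HEPES pH 7.5. Incubated with [125I]-α-bungarotoxin plus compounds, 37 °C, 3 h. Bound label collected by filtration. Nonspecific binding defined with 100 µM (−)-nicotine.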

[3] = Brain permeability is determined by ratio of concentration of compound in brain to that of in plasma (CB/CP) 2 hrs after oral dosing of 10.0 mg/kg (N=3); assay type: ADME, organism-based; parameters: dose 10 mg/kg, route oral; conditions: rat, read-out: Permeability
How it was run: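 Rats (N=3) given a single 10 mg/kg oral dose. Brain and plasma concentrations measured 2 h after dosing, and the brain/plasma ratio (CB/CP) calculated. Reported as mean ± SD.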

[4] = Inhibition of [125I]alpha-bungarotoxin binding to nicotinic acetylcholine receptor […]-delta-gamma from BC3H1 cells; assay type: cell-based, Mus musculus; conditions: bc3h-1
How it was run: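 BC3H1 muscle cells grown in DMEM with 4 mM L-glutamine and 20% FBS. Membranes from confluent cells washed in HEPES-buffered saline, pH 7.5. Incubated with [125I]-α-bungarotoxin plus compounds, 37 °C, 3 h, then filtered. Nonspecific binding defined with […].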

[5] = Area under plasma concentration time curve 24 hours after peroral dosing of 10.0 mg/kg (AUC) in rats (N=4); assay type: ADME, organism-based; parameters: dose 10 mg/kg, route oral; conditions: rat, po
How it was run: (§2)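 Rats (N=4) given a single oral dose; plasma sampled over 24 h. AUC0-24h estimated from the plasma concentration-time curve and Cmax taken as the peak plasma level. Reported as mean ± SD.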

[6] = Maximum plasma concentration after peroral dosing of 1.0 mg/kg in rats (N=4); assay type: ADME, organism-based; parameters: dose 1 mg/kg, route oral; conditions: rat, po; how it was run: as §2
[7] = Maximum plasma concentration after peroral dosing of 10.0 mg/kg in rats (N=4); assay type: ADME, organism-based; parameters: dose 10 mg/kg, route oral; conditions: rat, po; how it was run: as §2
[8] = Area under plasma concentration time curve 24 hours after peroral dosing of 1.0 mg/kg (AUC) in rats (N=4); assay type: ADME, organism-based; parameters: dose 1 mg/kg, route oral; conditions: rat, po; how it was run: as §2
[9] = Oral bioavailability of compound after peroral dosing of 10.0 mg/kg in rats (N=4); assay type: ADME, organism-based; conditions: rat, in vivo, read-out: BA
[10] = target: Neuronal acetylcholine receptor; alpha4/beta2 (Rattus norvegicus, UniProt P09483+P12390); experiment: Inhibition of [3H]cytisine binding to nicotinic acetylcholine receptor alpha4-beta2 from rat cerebral cortex; assay type: tissue-based
How it was run: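 Wistar rat cerebral cortex membranes in 120 mM NaCl, 2.5 mM KCl, 1 mM CaCl2, 1 mM MgCl2, 50 mM Tris-HCl pH 7.4. Incubated with [3H]cytisine plus compounds, 4 °C, 75 min. Filtered and counted by liquid scintillation. Nonspecific binding defined with 100 µM (−)-nicotine.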

[11] = Oral bioavailability of compound after peroral dosing of 1.0 mg/kg in rats (N=4); assay type: ADME, organism-based; conditions: rat, in vivo, read-out: BA
[12] = Brain permeability is determined by ratio of concentration of compound in brain to that of in plasma (CB/CP) 1 hr after subcutaneous dosing of 1.0 mg/kg (N=3); assay type: ADME, organism-based; parameters: dose 1 mg/kg, route subcutaneous; conditions: rat, sc, read-out: Permeability
How it was run: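 Rats (N=3) given a single 1 mg/kg sc dose. Brain and plasma concentrations measured 1 h later, and the brain/plasma ratio (CB/CP) calculated. Reported as mean ± SD.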

[13] = Half-life of plasma concentration after intravenous dosing of 1 mg/kg in rats (N=4); conditions: rat

T1 sequence (Q05941 whole entry): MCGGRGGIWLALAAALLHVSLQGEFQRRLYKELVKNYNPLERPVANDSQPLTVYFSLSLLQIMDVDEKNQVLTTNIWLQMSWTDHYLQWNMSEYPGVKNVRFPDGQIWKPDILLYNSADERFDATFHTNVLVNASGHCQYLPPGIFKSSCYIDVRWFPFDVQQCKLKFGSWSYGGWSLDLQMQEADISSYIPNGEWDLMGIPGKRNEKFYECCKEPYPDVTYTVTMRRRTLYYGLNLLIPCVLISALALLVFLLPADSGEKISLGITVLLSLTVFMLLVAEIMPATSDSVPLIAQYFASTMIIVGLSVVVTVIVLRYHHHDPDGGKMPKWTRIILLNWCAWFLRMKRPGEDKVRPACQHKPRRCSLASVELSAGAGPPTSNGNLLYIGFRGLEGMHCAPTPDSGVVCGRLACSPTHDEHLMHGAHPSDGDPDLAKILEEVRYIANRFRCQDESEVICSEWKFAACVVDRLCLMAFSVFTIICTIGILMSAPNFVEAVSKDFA
Sequence of Neuronal acetylcholine receptor; alpha4/beta2 (P09483 whole entry): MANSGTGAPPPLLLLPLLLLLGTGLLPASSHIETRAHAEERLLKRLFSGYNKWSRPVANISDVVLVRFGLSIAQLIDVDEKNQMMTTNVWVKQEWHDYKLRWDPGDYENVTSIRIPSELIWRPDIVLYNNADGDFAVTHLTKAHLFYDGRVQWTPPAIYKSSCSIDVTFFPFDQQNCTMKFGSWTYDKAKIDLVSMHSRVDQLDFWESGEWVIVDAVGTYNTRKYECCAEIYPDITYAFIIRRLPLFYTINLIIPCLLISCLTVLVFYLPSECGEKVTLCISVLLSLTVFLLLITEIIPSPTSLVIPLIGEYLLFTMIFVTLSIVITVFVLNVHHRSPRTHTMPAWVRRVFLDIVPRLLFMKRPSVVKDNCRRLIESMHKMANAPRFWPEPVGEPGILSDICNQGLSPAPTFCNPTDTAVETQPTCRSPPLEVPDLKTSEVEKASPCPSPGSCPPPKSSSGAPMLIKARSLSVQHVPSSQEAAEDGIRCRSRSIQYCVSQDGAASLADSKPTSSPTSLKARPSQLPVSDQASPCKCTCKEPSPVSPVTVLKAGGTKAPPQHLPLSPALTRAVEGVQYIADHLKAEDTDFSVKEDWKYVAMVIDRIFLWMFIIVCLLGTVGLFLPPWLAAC
Sequence of Neuronal acetylcholine receptor; alpha4/beta2 (P12390 whole entry): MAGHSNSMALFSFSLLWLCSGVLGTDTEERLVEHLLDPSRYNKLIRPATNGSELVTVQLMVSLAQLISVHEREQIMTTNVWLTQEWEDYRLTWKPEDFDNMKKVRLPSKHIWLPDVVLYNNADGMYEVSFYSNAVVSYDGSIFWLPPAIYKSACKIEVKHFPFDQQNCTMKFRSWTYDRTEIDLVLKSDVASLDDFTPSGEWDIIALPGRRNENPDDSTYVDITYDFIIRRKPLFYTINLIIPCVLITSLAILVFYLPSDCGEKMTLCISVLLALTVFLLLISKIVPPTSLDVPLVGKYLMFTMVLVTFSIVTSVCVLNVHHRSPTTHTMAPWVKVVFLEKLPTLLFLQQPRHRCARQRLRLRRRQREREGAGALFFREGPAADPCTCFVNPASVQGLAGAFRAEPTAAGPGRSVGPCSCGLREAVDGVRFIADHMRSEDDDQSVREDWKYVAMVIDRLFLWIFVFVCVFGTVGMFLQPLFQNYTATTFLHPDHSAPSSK

| SMILES | Ki [1] [nM] | IC50 [2] [nM] | also measured |
| --- | --- | --- | --- |
| c1ccc2sc(CO[C@@H]3CN4CCC3CC4)cc2c1 | 13 | – | – |
| O=C1O[C@]2(CN3CCC2CC3)CN1c1nc2ccccc2s1 | 430 | – | – |
| O=C1O[C@]2(CN3CCC2CC3)CN1c1nc2ccccc2o1 | – | > 1000 | – |
| N#Cc1ccc(N2C[C@@]3(CN4CCC3CC4)OC2=O)s1 | 85 | – | – |
| O=C1O[C@]2(CN3CCC2CC3)CN1c1cc2ccccc2o1 | 370 | – | – |
| O=C1OC2(CN3CCC2CC3)CN1c1ccccc1 (stereo unspecified) | – | > 1000 | – |
| CC(C)c1ccc(N2C[C@@]3(CN4CCC3CC4)OC2=O)s1 | 65 | – | – |
| O=C1O[C@]2(CN3CCC2CC3)CN1c1ccsc1 | – | > 1000 | – |
| O=C1O[C@]2(CN3CCC2CC3)CN1c1ccc(Br)s1 | 4 | – | – |
| Cc1cc(N2C[C@@]3(CN4CCC3CC4)OC2=O)sc1C | – | > 1000 | – |
| Cc1ccc(N2C[C@@]3(CN4CCC3CC4)OC2=O)s1 | 12 | – | – |
| CC(O)c1ccc(N2C[C@@]3(CN4CCC3CC4)OC2=O)s1 (stereo partly specified) | 145 | – | – |
| O=C1O[C@]2(CN3CCC2CC3)CN1c1cc2ccccc2s1 | 75 | – | – |
| Cc1csc(N2C[C@@]3(CN4CCC3CC4)OC2=O)c1 | – | > 1000 | – |
| O=C1O[C@@]2(CN3CCC2CC3)CN1c1cc2ccccc2s1 | – | > 1000 | – |
| O=C1O[C@]2(CN3CCC2CC3)CN1c1ccc2ccccc2c1 | 31 | – | – |
| O=C1O[C@]2(CN3CCC2CC3)CN1c1ccc(Cl)s1 | 9 | – | Kp at 2 h [3]: 59; IC50 [4]: > 10000 nM; AUC at 24 h [5]: 4640 ng·h/mL; Cmax [6]: 56 ng/mL; Cmax [7]: 997 ng/mL; AUC at 24 h [8]: 224 ng·h/mL; bioavailability [9]: 108%; Ki [10]: 1800 nM; bioavailability [11]: 52% |
| O=C1NC[C@@]2(CN3CCC2CC3)O1 | – | – | IC50 [4]: > 10000 nM; Kp at 1 h [12]: 0.76; AUC at 24 h [5]: 5390 ng·h/mL; Cmax [7]: 1580 ng/mL; bioavailability [9]: 103% |
| O=C1O[C@]2(CN3CCC2CC3)CN1c1ccccn1 | – | > 1000 | – |
| O=C1O[C@@]2(CN3CCC2CC3)CN1c1ccc2ccccc2c1 | 205 | – | – |
| O=C1O[C@]2(CN3CCC2CC3)CN1c1cccs1 | 80 | – | – |
| CCc1ccc(N2C[C@@]3(CN4CCC3CC4)OC2=O)s1 | 21 | – | – |
| CC(=O)c1ccc(N2C[C@@]3(CN4CCC3CC4)OC2=O)s1 | 190 | – | – |
| Cc1ccsc1N1C[C@@]2(CN3CCC2CC3)OC1=O | – | > 1000 | – |
| O=C(CC1CN2CCC1CC2)c1cc2ccccc2s1 (single isomer, unassigned; (+)) | 65 | – | – |
| COc1ccc(/C=C2\CCCN=C2c2cccnc2)c(OC)c1 [GTS-21] | 220 | – | Kp at 2 h [3]: < 0.3; IC50 [4]: > 10000 nM; half-life [13]: 28.2 min; AUC at 24 h [5]: 453 ng·h/mL; Cmax [7]: 138 ng/mL; bioavailability [9]: 14%; Ki [10]: 84 nM |
